The values that follow come from ChEMBL document CHEMBL4304816, “A Novel Biphenyl-based Chemotype of Retinoid X Receptor Ligands Enables Subtype and Heterodimer Preferences” (ACS Med Chem Lett, 2019).

Activity calls are given as the source filed them. The rule behind the calls is not given here.

What all share (assay type): cell-based
Experiment [1] concerns the target T1, Retinoic acid receptor alpha (Homo sapiens) (UniProt P10276).
T1 sequence (whole entry): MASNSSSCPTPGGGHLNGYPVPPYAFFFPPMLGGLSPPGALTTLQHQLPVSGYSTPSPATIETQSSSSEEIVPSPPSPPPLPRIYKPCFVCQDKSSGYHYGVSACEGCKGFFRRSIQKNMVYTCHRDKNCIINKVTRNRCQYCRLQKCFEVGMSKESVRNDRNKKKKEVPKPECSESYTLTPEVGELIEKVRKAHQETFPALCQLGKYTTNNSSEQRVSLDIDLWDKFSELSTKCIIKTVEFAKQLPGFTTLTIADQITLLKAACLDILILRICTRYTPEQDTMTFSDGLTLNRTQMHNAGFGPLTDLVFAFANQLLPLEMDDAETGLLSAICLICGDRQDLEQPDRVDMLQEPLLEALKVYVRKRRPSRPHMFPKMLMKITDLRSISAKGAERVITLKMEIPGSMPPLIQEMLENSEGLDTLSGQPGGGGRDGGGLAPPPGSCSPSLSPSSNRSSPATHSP
Description: Agonist activity at Gal4-LBD fused RARalpha (unknown origin) expressed in HEK293T cells at 20 uM after 14 to 16 hrs by dual-Glo luciferase assay. The procedure, abridged:
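Gal4-hybrid reporter gene selectivity panel of related nuclear receptors (PPARα/β/γ, RARα/β/γ) in HEK293T cells. Activity is read as mean fold activation versus 0.1% DMSO vehicle, n ≥ 2.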

For experiment [2], the species on record is Homo sapiens. The experiment in a line: Agonist activity at full-length human PPARgamma/RXR expressed in HEK293T cells at 20 uM after 14 to 16 hrs by dual-glo luciferase reporter gene assay relative to untreated control. The procedure, abridged:
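RXR:PPARγ heterodimer reporter assay in HEK293T cells with test compound alone. Mean relative activation is taken versus 0.1% DMSO, from three independent experiments each run in duplicate.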

The target of experiment [3] is T2, Retinoic acid receptor RXR-alpha (Homo sapiens) (UniProt P19793).
T2 sequence (whole entry): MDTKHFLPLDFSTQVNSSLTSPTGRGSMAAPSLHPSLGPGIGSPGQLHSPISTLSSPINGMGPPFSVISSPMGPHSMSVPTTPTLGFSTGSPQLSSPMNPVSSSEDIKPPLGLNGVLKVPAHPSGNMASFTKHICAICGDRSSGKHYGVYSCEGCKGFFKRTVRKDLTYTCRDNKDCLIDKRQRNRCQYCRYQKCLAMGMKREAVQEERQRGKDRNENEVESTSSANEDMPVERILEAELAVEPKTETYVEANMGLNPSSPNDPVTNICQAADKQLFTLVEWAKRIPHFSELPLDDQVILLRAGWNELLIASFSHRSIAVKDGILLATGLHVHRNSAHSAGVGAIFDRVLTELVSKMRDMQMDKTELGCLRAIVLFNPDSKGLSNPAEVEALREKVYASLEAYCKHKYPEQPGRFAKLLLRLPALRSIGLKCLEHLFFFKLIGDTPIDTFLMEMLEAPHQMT
Description: Agonist activity at Gal4-LBD fused RXRalpha (unknown origin) expressed in HEK293T cells assessed as fold activation at 10 uM after 14 to 16 hrs by dual-Glo luciferase assay relative to untreated control. The procedure, abridged:
(§1)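 Gal4-hybrid RXRα/β/γ reporter gene assays in HEK293T cells. Fold activation is the maximal fold activation versus 0.1% DMSO.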

The target in experiment [4] is T3, Retinoic acid receptor RXR-gamma (Homo sapiens, UniProt P48443).
T3 sequence (P48443 whole entry): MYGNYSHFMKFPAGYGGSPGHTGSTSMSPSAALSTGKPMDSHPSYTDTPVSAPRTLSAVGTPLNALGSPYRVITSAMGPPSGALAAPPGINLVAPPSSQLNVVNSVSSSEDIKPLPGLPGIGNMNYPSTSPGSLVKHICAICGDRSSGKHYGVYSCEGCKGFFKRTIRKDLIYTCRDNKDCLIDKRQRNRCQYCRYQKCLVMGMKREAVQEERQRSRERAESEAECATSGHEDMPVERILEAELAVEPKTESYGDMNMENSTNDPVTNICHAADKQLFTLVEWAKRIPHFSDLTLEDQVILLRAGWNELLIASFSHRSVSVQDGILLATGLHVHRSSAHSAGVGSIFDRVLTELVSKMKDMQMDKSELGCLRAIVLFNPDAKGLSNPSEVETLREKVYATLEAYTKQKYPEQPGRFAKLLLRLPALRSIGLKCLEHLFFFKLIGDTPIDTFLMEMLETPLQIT
Description: Agonist activity at Gal4-LBD fused RXRgamma (unknown origin) expressed in HEK293T cells after 14 to 16 hrs by dual-Glo luciferase assay. The procedure, abridged: as §1

The target of experiment [5] is T4, Retinoic acid receptor RXR-gamma (Homo sapiens) (UniProt P48443).
T4 sequence (whole entry): T3 sequence (P48443 whole entry)
Description: Agonist activity at Gal4-LBD fused RXRgamma (unknown origin) expressed in HEK293T cells at 0.1 to 3 uM after 14 to 16 hrs in presence of RXR antagonist HX531 by dual-Glo luciferase reporter gene assay.

Experiment [6] can be described thus: Agonist activity at full-length human RXR/LXR expressed in HEK293T cells at 10 uM after 14 to 16 hrs by dual-glo luciferase reporter gene assay relative to untreated control. To be noted: HEK-293T, read-out: Activity. The procedure, abridged:
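RXR:LXR or RXR:PPARγ heterodimer reporter assay with test compound alone. Activation expressed relative to 0.1% DMSO vehicle. Three independent experiments, each in duplicate; mean reported.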

The species named for experiment [7] is Homo sapiens. The experiment in a line: Agonist activity at full-length human PPARgamma/RXR expressed in HEK293T cells at 10 uM after 14 to 16 hrs in presence of 1 uM rosiglitazone by dual-glo luciferase reporter gene assay relative to rosiglitazone. The procedure, abridged: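 RXR:PPARγ heterodimer reporter assay run with reference PPARγ agonist rosiglitazone (1 μM) co-applied. Read-out is mean relative synergistic activation, from three independent experiments each run in duplicate.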

In the case of `Cc1cc(-c2ccc(C(=O)O)cc2)cc(C(C)(C)C)c1`, the Activity entry in experiment [1] is “Active”. The same compound showed an Activity in experiment [2] of 91%.
With `Cc1cc(-c2cc(C(C)(C)C)cc(C(C)(C)C)c2)ccc1C(=O)O`, the fold change (FC) in experiment [3] amounted to 3.
`Cc1cc(-c2cc(C(F)(F)F)cc(C(F)(F)F)c2)ccc1CC(=O)O` came in with an EC50 in experiment [4] of 1000 nM. In addition, the Activity result in experiment [5] is “inactive”. Moreover, the activity at 10 µM in experiment [6] amounted to 63%. The Activity in experiment [7] was 84%.
